ChEMBL document CHEMBL1131025, “14-Desoxy analogues of naltrindole and 7-spiroindanyloxymorphone: the role of the 14-hydroxy group at delta opioid receptors” (J Med Chem, 1998)

Columns and labels:
[1] = organism: Cavia porcellus; assay: (§1) Agonist activity (ability to decrease the twitch height of the electrically stimulated smooth muscle) in electrically stimulated guinea pig ileum(GPI); format: functional, Muscle tissue
How it was run: (§2)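 Electrically stimulated guinea pig ileum. Agonism read as a drop in twitch height. Compounds were first tested at 1 μM. Full agonists were then run at 4-6 concentrations to build a dose-response curve and give the IC50 for half-maximal response (n ≥ 3). Partial responders were reported as percent of maximal agonist response.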

[2] = organism: Mus musculus; assay: Agonist vas deferens(MVD); format: functional
How it was run: as §2, with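 “mouse vas deferens.” for “guinea pig ileum.”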

[3] = target: Delta-type opioid receptor (Mus musculus) (UniProt P32300); assay: Antagonistic activity expressed as IC50 ratio against DADLE-Opioid receptor delta 1 in smooth muscle preparations of mouse vas deferens(MVD); format: functional
How it was run: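 Electrically stimulated mouse vas deferens. The preparation was preincubated 15 min with test compound (100 nM) before challenge with the standard δ agonist DADLE. The ratio is DADLE IC50 with antagonist divided by control IC50 of DADLE alone (n ≥ 3).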

[4] = organism: Cavia porcellus; assay: as §1; format: functional, organism-based; conditions: Muscle tissue; how it was run: as §2
[5] = organism: Cavia porcellus; assay: Antagonist potency (Ke) was evaluated in guinea pig ileum(GPI); format: functional
How it was run: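 Antagonist potency came from IC50-ratio tests in which smooth muscle was preincubated 15 min with antagonist before agonist challenge.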

[6] = target: Kappa-type opioid receptor (Cavia porcellus) (UniProt P41144); assay: Antagonistic activity expressed as IC50 ratio against ethylketazocine (EK) Opioid receptor kappa 1 in smooth muscle preparations; format: functional
How it was run: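 Electrically stimulated guinea pig ileum. The preparation was preincubated 15 min with test compound (100 nM) before challenge with a standard agonist: morphine for μ, ethylketazocine for κ. The ratio is agonist IC50 with antagonist divided by control IC50 of agonist alone (n ≥ 3).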

[7] = organism: Cavia porcellus; assay: Agonist activity (ability to decrease the twitch height of the electrically stimulated smooth muscle) in electrically stimulated guinea pig ileum (GPI); format: functional; how it was run: as §2

Delta-type opioid receptor (Mus musculus), sequence (P32300 whole entry): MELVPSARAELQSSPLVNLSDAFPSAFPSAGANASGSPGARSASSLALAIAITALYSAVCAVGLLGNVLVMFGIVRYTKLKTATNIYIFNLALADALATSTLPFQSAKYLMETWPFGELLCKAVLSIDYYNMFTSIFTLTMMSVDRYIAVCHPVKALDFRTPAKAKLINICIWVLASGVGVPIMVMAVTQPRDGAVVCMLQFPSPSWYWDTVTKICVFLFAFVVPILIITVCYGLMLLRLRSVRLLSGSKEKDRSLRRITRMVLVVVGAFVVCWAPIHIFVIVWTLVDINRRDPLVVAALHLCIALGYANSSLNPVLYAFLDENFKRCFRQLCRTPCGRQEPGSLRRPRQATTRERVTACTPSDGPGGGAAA
Kappa-type opioid receptor (Cavia porcellus), sequence (P41144 whole entry): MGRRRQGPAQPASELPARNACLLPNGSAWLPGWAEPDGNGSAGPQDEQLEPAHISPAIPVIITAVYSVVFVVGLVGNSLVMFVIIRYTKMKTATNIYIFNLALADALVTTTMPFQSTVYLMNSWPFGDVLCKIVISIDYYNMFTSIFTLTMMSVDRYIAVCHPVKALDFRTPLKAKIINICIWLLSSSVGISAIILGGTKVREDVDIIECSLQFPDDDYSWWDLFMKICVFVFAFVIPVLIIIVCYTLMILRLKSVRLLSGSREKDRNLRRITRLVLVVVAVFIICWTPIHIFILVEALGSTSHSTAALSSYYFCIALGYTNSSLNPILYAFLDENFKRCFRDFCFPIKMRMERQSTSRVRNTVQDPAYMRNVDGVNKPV

Structure (SMILES)	Max response [1] [%]	Max response [2] [%]	IC50 ratio [3]	IC50 [4] [nM]	Ke [5]	IC50 ratio [6]	Max response [7] [%]
Oc1ccc2c3c1O[C@H]1c4[nH]c5ccccc5c4C[C@@]4(O)[C@@H](C2)N(CC2CC2)CC[C@]314 [NALTRINDOLE]	7.6	37.1					
CN1CCC23c4c5ccc(O)c4O[C@H]2C(=O)C2(Cc4ccccc4C2)CC3C1C5 (some centres not stated)		58.6	0.85	153			
Oc1ccc2c3c1O[C@H]1c4[nH]c5ccccc5c4CC4C(C2)N(CC2CC2)CCC341 (some centres not stated)		22.6	34.6		2.98	1.64	16.85
CN1CC[C@]23c4c5ccc(O)c4O[C@H]2C(=O)C2(Cc4ccccc4C2)C[C@@]3(O)[C@H]1C5 [SPIROINDANYLOXYMORPHONE]	55					1	
